The list is not random: actives were taken first. Their share in the collection is about 4%.
OX1R antag-1: blocks the human orexin 1 receptor. O43613. OX1R-expressing cells, FRET antagonist read-out. inhibition, % at 6.6 µM. 330,000 compounds, 1.8% hits; in the data active = inhibition mostly above about 38%, no sharp cut-off; inactive = mostly below about 40%;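 note: 0% = agonist challenge alone and 100% = reference antagonist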
TAAR1 agonist: agonists of human TAAR1. CHO RD-HGA16 TAAR1, Fluo-8 calcium fluorescence; vehicle wells 0%, saturating PEA agonist 100%. activation, % at 3 µM. 360,000 compounds, 0.99% hits. AID 624467;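 active = activation above the mean activation of all test compounds in the run plus 3 SD, cut at about 38% in these data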
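Assay system – CHO-derived RD-HGA16 cells with stable Gα16 and human TAAR1 · Compound dosing – one-point dosing at 3 µM (nominal) · Incubation – 17-24 h seeding, 75 min 37 °C dye, 30 min RT · Measured by – kinetic Fluo-8 calcium fluorescence · Control set – DMSO vehicle as 0%, PEA at EC100 as 100% · Repeats – single well for each compound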
CHO parental Ca: signal in parental CHO cells, OX1R antagonist counter-screen; parental CHO-K1, ATP-induced calcium, Fluo-8 fluorescence; inhibition, % at 5.6 µM; 330,000 compounds, 0.63% hits; AID 463079;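 active = inhibition above that plate's mean sample inhibition plus 3 SD, cut at about 26% in these data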;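 note: 0% = ATP-challenged DMSO wells and 100% = DMSO wells without ATP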
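Measured by: calcium-sensitive Fluo-8 fluorescence / Test system: CHO parental line / Controls: ATP-challenged DMSO wells low, unchallenged DMSO wells high / Measure: % inhibition / Compound: single nominal dose of 5.6 µM per compound / Replicates: single well per compound, no replicates / Reagent: ATP as calcium-mobilizing challenge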
OX1R antag-2: blocks the human orexin 1 receptor; O43613; CHO/OX1R cells, Fluo-8 calcium fluorescence, orexin A; inhibition, % at 5 µM; 330,000 compounds, 0.43% hits; AID 434989;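 active = inhibition above its plate's threshold, mean inhibition of all tested compounds on the plate plus 3 SD, cut at about 37% in these data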;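 note: 0% = orexin A challenge wells and 100% = SB-334867-A antagonist wells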
TAAR1 antagonist: human TAAR1 antagonism. inhibition, % at 3 µM. Q96RJ0. 360,000 compounds, 1.5% hits. CHO RD-HGA16 TAAR1, Fluo-8 calcium fluorescence, antagonist. AID 624466;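 active = inhibition above a per-plate cutoff, the mean inhibition of test compounds on that plate plus 3 SD, cut at about 49% in these data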;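 note: 0% = DMSO plus EC80 beta-PEA response and 100% = DMSO alone without agonist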
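test system = CHO RD-HGA16 cells bearing hTAAR1 | replication = singlicate | controls = DMSO-only wells and EC80 β-PEA-stimulated wells | reagent = EC80 β-phenethylamine stimulus | read-out basis = percent inhibition of PEA-evoked calcium signal, max/basal emission ratio | schedule = seeding 17-24 h prior, 75-min 37 °C, 30-min RT dye loading | signal = kinetic Fluo-8 calcium fluorescence measurement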
NTR1 ag: NTR1 (human) agonism; NTR1-U2OS beta-arrestin-GFP spot imaging, agonist mode; activation, % at 20 µM; 330,000 compounds, 0.17% hits;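 active = activation at or above 40% of the spot to cytoplasm intensity ratio, with at least 20 cells analyzed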;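 note: 0% = DMSO without peptide and 100% = 100 nM NTR1 peptide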
Target sequence (P30989 whole entry, looked up): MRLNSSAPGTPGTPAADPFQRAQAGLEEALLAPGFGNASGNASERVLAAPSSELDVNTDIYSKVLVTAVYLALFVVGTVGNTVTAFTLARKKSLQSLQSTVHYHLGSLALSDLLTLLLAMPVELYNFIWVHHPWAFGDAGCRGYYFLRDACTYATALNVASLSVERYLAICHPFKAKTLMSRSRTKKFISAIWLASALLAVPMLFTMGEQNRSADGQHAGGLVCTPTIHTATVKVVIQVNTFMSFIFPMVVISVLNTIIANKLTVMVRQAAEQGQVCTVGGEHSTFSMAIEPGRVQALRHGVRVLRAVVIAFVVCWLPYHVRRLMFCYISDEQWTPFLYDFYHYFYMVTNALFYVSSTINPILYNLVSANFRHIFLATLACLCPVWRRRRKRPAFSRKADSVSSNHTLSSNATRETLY
* hit, by the source's call.

CN1CCN(c2ccccc2NC(=O)c2ccc([N+](=O)[O-])o2)CC1 was read as OX1R antag-1 71*, CHO parental Ca -18, OX1R antag-2 -23 and NTR1 ag 0.
O=C(COC(=O)C1CC2CCCC(C1)C2=O)NNC(=O)c1ccc([N+](=O)[O-])cc1 (stereo not given) was read as OX1R antag-1 69*, TAAR1 agonist 0, CHO parental Ca 0, OX1R antag-2 -15, TAAR1 antagonist -16 and NTR1 ag 0.
For COc1ccc(C(=O)Nc2cc(C(C)=O)c(C)oc2=O)cc1 the results were OX1R antag-1 2, TAAR1 agonist 0, CHO parental Ca -7, OX1R antag-2 3, TAAR1 antagonist 16 and NTR1 ag 2.
C=CC[C@H](CC(=O)N(CCO)Cc1ccccc1)C(=O)NCCOC(=O)[C@H](CC=C)CC(=O)OC(C)(C)C was read as OX1R antag-1 5, TAAR1 agonist 3, CHO parental Ca -27, OX1R antag-2 -3, TAAR1 antagonist -11 and NTR1 ag 0.
`O=C(CCc1ccccc1)NC1(Cc2ccccc2)CCN(CCCc2ccccc2)C1=O` (stereo not given) gave OX1R antag-1 7, TAAR1 agonist 7, CHO parental Ca -29, OX1R antag-2 -11, TAAR1 antagonist 55* and NTR1 ag 2.
For CCCCCCCn1c(=O)c(C(=O)OC)c(N)c2ccccc21 the results were OX1R antag-1 60, TAAR1 agonist 22, CHO parental Ca 58*, OX1R antag-2 41*, TAAR1 antagonist 14 and NTR1 ag 5.
For CC(C)C[C@H]1CNC(=O)C(=O)N1CC1CCN(CCC(C)c2ccccc2)CC1 (stereo not given in full) the results were TAAR1 agonist 2 and TAAR1 antagonist -4.
Screening CNC(=O)COc1ccc2oc3c(c2c1)CCCC3 returned OX1R antag-1 38, TAAR1 agonist 0, CHO parental Ca -14, OX1R antag-2 -9, TAAR1 antagonist 1 and NTR1 ag -2.
`O=C1C2CC=CCC2C(=O)N1c1ccc(N2CCN(c3ccccn3)CC2)c([N+](=O)[O-])c1` (stereo not given) gave OX1R antag-1 42, TAAR1 agonist 9, CHO parental Ca 46*, OX1R antag-2 27, TAAR1 antagonist 13 and NTR1 ag 1.
c1ccc(CNc2ncnc3scc(-c4cccs4)c23)nc1 was read as OX1R antag-1 28, TAAR1 agonist 5, CHO parental Ca 44*, OX1R antag-2 14, TAAR1 antagonist 27 and NTR1 ag 5.
`Cc1cccc2c3c([nH]c12)CCNC3` gave OX1R antag-1 9, TAAR1 agonist 40*, CHO parental Ca 9, OX1R antag-2 -4, TAAR1 antagonist 28 and NTR1 ag 4.
`CCCN(CC(=O)Nc1cc(Cl)ccc1Cl)C(=O)/C=C/c1cc(OC)ccc1OC` gave OX1R antag-1 43*, TAAR1 agonist 12, CHO parental Ca -19, OX1R antag-2 32, TAAR1 antagonist 26 and NTR1 ag -1.
Screening COc1cc(/C=C/C(=O)OCC(=O)N2CCN(S(=O)(=O)c3ccc(C)cc3C)CC2)cc(Cl)c1OC returned TAAR1 agonist 3, TAAR1 antagonist 31 and NTR1 ag 1.
Screening CCN(CC)CCNC(=O)c1ccc(NCN2C(=O)NC(c3ccccc3)(c3ccccc3)C2=O)cc1 returned TAAR1 agonist 4 and TAAR1 antagonist -14.
`CCOC(=O)/C(=C\c1ccc(Cl)cc1)c1nc2sc(C)c(C)c2c(=O)[nH]1` gave OX1R antag-1 1, TAAR1 agonist 14, CHO parental Ca -12, OX1R antag-2 -21, TAAR1 antagonist 92* and NTR1 ag 33.
COc1ccc(OC2C(=O)N(Cc3ccc4c(c3)OCO4)C2c2cccs2)cc1 (stereo not given) was read as OX1R antag-1 17, TAAR1 agonist 9, CHO parental Ca 41*, OX1R antag-2 58*, TAAR1 antagonist 56* and NTR1 ag 6.
For COC(=O)C1=C(C)N(Cc2ccccc2C(F)(F)F)C(=NCc2cc(OC)c(OC)c(OC)c2)NC1c1cccc(Cl)c1 (stereo not given) the results were TAAR1 agonist 6 and TAAR1 antagonist 1.
For c1ccc2c(c1)OCc1nccn1-2 the results were TAAR1 agonist 0 and TAAR1 antagonist 15.
